# Tests used:
# [1] = Oral bioavailability in rat at 1 mg/kg; type: ADME, organism-based; settings: in vivo
# [2] = Half life in rat at 0.5 mg/kg, iv or 1 mg/kg, po; type: ADME, organism-based; settings: in vivo
# Rattus norvegicus [3] = assay: Natriuretic activity in Sprague-Dawley rat at 0.3 mg/kg via oral gavage administered 30 mins prior to void induction by loading saline measured upto 4 hrs relative to vehicle treated control; type: functional
# Method in brief: (§1)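 Acute rat diuresis model in male-unspecified Sprague-Dawley rats, single oral dose, urine collected over 4 h. Urine volume, sodium excretion and potassium excretion expressed as fold increase over vehicle-treated controls; n = 5 per group; significance tested against vehicle.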
# [4] = molecular target: T1, Voltage-gated inwardly rectifying potassium channel KCNH2 (Homo sapiens, UniProt Q12809); assay: Displacement of [35S]MK-499 from human ERG
# T1 sequence (Q12809 whole entry): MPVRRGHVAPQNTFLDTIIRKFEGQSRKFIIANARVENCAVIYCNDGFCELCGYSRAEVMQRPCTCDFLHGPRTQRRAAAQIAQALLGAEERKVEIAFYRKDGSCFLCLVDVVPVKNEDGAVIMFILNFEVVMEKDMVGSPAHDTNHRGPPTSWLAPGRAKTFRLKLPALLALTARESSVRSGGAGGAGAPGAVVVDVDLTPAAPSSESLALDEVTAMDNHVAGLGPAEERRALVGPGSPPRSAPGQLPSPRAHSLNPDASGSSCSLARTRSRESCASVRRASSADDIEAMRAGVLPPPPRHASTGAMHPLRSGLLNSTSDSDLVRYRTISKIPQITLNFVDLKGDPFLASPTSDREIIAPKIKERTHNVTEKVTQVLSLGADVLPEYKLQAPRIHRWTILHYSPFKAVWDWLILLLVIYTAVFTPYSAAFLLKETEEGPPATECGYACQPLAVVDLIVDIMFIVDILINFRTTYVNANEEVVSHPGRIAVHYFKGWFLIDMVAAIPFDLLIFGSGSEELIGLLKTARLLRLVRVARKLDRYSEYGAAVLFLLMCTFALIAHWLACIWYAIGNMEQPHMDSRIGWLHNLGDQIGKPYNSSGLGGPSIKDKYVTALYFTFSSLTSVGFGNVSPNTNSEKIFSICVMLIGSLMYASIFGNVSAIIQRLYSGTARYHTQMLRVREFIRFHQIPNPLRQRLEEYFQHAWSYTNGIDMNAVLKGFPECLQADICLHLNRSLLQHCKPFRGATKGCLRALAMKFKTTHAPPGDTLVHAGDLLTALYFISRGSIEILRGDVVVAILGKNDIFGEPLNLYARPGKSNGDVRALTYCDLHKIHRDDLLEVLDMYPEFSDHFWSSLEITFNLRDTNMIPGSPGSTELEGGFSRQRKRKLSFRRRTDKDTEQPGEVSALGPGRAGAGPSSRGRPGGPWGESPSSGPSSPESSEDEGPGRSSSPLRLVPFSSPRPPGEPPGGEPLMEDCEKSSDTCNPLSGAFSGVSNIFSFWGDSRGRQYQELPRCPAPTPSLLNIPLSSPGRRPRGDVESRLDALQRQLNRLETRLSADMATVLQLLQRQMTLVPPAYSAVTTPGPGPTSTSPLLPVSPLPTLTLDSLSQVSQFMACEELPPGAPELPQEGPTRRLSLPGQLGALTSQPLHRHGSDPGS
# Rattus norvegicus [5] = assay: Kaliuretic activity in Sprague-Dawley rat at 0.3 mg/kg via oral gavage administered 30 mins prior to void induction by loading saline measured upto 4 hrs relative to vehicle treated control; type: functional; method in brief: as §1
# Rattus norvegicus [6] = assay: Diuretic activity in Sprague-Dawley rat at 0.3 mg/kg via oral gavage administered 30 mins prior to void induction by loading saline measured upto 4 hrs relative to vehicle treated control; type: functional; method in brief: as §1
# Rattus norvegicus [7] = assay: Kaliuretic activity in Sprague-Dawley rat at 3 mg/kg via oral gavage administered 30 mins prior to void induction by loading saline measured upto 4 hrs relative to vehicle treated control; type: functional; method in brief: as §1
# [8] = Clearance in rat at 0.5 mg/kg, iv or 1 mg/kg, po; type: ADME, organism-based; settings: in vivo
# Rattus norvegicus [9] = assay: Kaliuretic activity in Sprague-Dawley rat at 1 mg/kg via oral gavage administered 30 mins prior to void induction by loading saline measured upto 4 hrs relative to vehicle treated control; type: functional; method in brief: as §1
# Rattus norvegicus [10] = assay: Natriuretic activity in Sprague-Dawley rat at 3 mg/kg via oral gavage administered 30 mins prior to void induction by loading saline measured upto 4 hrs relative to vehicle treated control; type: functional
# Method in brief: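 Acute 4 h diuresis/natriuresis study in SD rats given a single oral dose, n = 5 per group. Urinary sodium output is expressed as fold increase over vehicle-treated animals, with significance tested against vehicle.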
# [11] = Dose normalized AUC in rat at 1 mg/kg, po; type: ADME, organism-based; settings: in vivo
# [12] = molecular target: T1, Voltage-gated inwardly rectifying potassium channel KCNH2; assay: Inhibition of human ERG after 6 mins by electrophysiological assay
# [13] = Volume of distribution at steady state in rat at 0.5 mg/kg, iv or 1 mg/kg, po; type: ADME, organism-based; settings: in vivo, read-out: Vdss
# Rattus norvegicus [14] = assay: Diuretic activity in Sprague-Dawley rat at 3 mg/kg via oral gavage administered 30 mins prior to void induction by loading saline measured upto 4 hrs relative to vehicle treated control; type: functional
# Method in brief: (§2)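 Acute 4 h study in Sprague-Dawley rats after oral dosing, n = 5 per group. Urine volume and sodium and potassium excretion were expressed as fold increase over vehicle-treated animals. Significance was tested versus vehicle (p < 0.05 or p < 0.01).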
# Rattus norvegicus [15] = assay: Natriuretic activity in Sprague-Dawley rat at 1 mg/kg via oral gavage administered 30 mins prior to void induction by loading saline measured upto 4 hrs relative to vehicle treated control; type: functional; method in brief: as §1
# Rattus norvegicus [16] = assay: Diuretic activity in Sprague-Dawley rat at 1 mg/kg via oral gavage administered 30 mins prior to void induction by loading saline measured upto 4 hrs relative to vehicle treated control; type: functional; method in brief: as §1
# [17] = molecular target: T2, ATP-sensitive inward rectifier potassium channel 1 (Homo sapiens, UniProt P48048); assay: Inhibition of ROMK (unknown origin) after 30 mins by 86Rb+ efflux assay
# T2 sequence (P48048 whole entry): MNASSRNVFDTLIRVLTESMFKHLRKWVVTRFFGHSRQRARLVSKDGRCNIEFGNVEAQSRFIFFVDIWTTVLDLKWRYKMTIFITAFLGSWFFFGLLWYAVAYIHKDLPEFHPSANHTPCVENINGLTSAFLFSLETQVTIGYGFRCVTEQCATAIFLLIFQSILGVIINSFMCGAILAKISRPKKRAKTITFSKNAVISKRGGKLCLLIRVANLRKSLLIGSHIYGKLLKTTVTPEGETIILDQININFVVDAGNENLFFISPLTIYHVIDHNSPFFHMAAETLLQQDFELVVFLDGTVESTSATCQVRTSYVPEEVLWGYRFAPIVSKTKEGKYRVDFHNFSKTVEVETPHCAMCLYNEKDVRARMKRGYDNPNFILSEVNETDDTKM
# Homo sapiens [18] = species on record: Homo sapiens; assay: Selectivity ratio of IC50 for human ERG to IC50 for ROMK (unknown origin)
# Rattus norvegicus [19] = assay: Natriuretic activity in Sprague-Dawley rat at 10 mg/kg via oral gavage administered 30 mins prior to void induction by loading saline measured upto 4 hrs relative to vehicle treated control; type: functional; method in brief: as §2
# Rattus norvegicus [20] = assay: Diuretic activity in Sprague-Dawley rat at 10 mg/kg via oral gavage administered 30 mins prior to void induction by loading saline measured upto 4 hrs relative to vehicle treated control; type: functional; method in brief: as §2
# [21] = Half life in rat at 1 mg/kg, iv or 2 mg/kg, po; type: ADME, organism-based; settings: in vivo
# Method in brief: (§3)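 Rats dosed once at 1 mg/kg IV and, separately, 2 mg/kg PO, with n = 3. Derived parameters were plasma clearance, Vdss, dose-normalized oral AUC (μM·h·kg/mg), half-life, and oral bioavailability (F%).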
# [22] = Volume of distribution at steady state in rat at 1 mg/kg, iv or 2 mg/kg, po; type: ADME, organism-based; settings: in vivo, read-out: Vdss; method in brief: as §3
# [23] = Dose normalized AUC in rat at 2 mg/kg, po; type: ADME, organism-based; settings: in vivo; method in brief: as §3
# [24] = Oral bioavailability in rat at 2 mg/kg; type: ADME, organism-based; settings: in vivo; method in brief: as §3
# [25] = Clearance in rat at 1 mg/kg, iv or 2 mg/kg, po; type: ADME, organism-based; settings: in vivo; method in brief: as §3
# Homo sapiens [26] = species on record: Homo sapiens; assay: Selectivity ratio of IC50 for human ERG to IC50 for ROMK (unknown origin) expressed in CHO cells by electrophysiological assay; type: cell-based
# Method in brief: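 Both channels were tested in electrophysiology (EP) assays. The ratio is the hERG EP IC50 divided by the ROMK EP IC50.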
# [27] = molecular target: T2, ATP-sensitive inward rectifier potassium channel 1; assay: Inhibition of ROMK (unknown origin) expressed in CHO cells after 6 mins by electrophysiological assay; type: cell-based
# Rattus norvegicus [28] = assay: Kaliuretic activity in Sprague-Dawley rat administered via oral gavage 30 mins prior to void induction by loading saline measured upto 4 hrs relative to vehicle treated control; type: functional; method in brief: as §2
# Rattus norvegicus [29] = assay: Antihypertensive activity in spontaneously hypertensive rat assessed as reduction in systolic blood pressure at 25 mg/kg via oral gavage qd administered for 4 days measured on day 4 by telemetry (reference value: 2.5 +/- 2.2 mmHg); type: functional
smiles,measurement,setting,value
Cc1c([C@H](O)CN2CCN(C[C@@H](O)c3ccc4c(c3C)COC4=O)CC2)ccc2c1COC2=O,bioavailability,[1],45%
same,half-life,[2],51.6 min
same,fold change (FC),Rattus norvegicus [3],1.4
same,IC50,[4],47 µM
same,fold change (FC),Rattus norvegicus [5],1.1
same,fold change (FC),Rattus norvegicus [6],1.3
same,fold change (FC),Rattus norvegicus [7],0.9
same,clearance,[8],82 mL/min/kg
same,fold change (FC),Rattus norvegicus [9],1
same,fold change (FC),Rattus norvegicus [10],2.2
same,AUC/dose,[11],0.13 µM·kg·h/mg
same,IC50,[12],22 µM
same,Vd,[13],5.8 L/kg
same,fold change (FC),Rattus norvegicus [14],1.9
same,fold change (FC),Rattus norvegicus [15],1.5
same,fold change (FC),Rattus norvegicus [16],1.6
Cc1c([C@H](O)CN2CCN(C[C@H](O)c3ccc4c(c3C)COC4=O)CC2)ccc2c1COC2=O,bioavailability,[1],44%
same,half-life,[2],84 min
same,IC50,[4],100 µM
same,fold change (FC),Rattus norvegicus [7],1.1
same,clearance,[8],54 mL/min/kg
same,fold change (FC),Rattus norvegicus [9],1.3
same,fold change (FC),Rattus norvegicus [10],4.1
same,AUC/dose,[11],0.3 µM·kg·h/mg
same,IC50,[12],> 30 µM
same,Vd,[13],4.5 L/kg
same,fold change (FC),Rattus norvegicus [14],4.5
same,fold change (FC),Rattus norvegicus [15],3.7
same,fold change (FC),Rattus norvegicus [16],3.5
Cc1c(CCN2CCN(CC(O)c3ccc4c(c3C)COC4=O)CC2)ccc2c1COC2=O (centres undefined),IC50,[17],34 nM
Cc1c(C(O)CN2CCN(C(=O)Cc3ccc(-n4cnnn4)cc3)CC2)ccc2c1COC2=O (centres undefined),IC50,[4],100 µM
same,IC50,[17],510 nM
same,Ratio IC50,Homo sapiens [18],200
Cc1c(C(C)CN2CCN(C(=O)Cc3ccc(-n4cnnn4)cc3)CC2)ccc2c1COC2=O (centres undefined),IC50,[4],60 µM
same,IC50,[17],160 nM
same,Ratio IC50,Homo sapiens [18],380
Cc1c(CCN2CCN(CCc3ccc4c(c3C)COC4=O)CC2)ccc2c1COC2=O,IC50,[4],3 µM
same,Ratio IC50,Homo sapiens [18],39
Cc1c(C(O)CN2CCN(CC(O)c3ccc4c(c3C)COC4=O)CC2)ccc2c1COC2=O (centres undefined),IC50,[4],23 µM
same,fold change (FC),Rattus norvegicus [19],9.5
same,fold change (FC),Rattus norvegicus [10],9.4
same,IC50,[12],28 µM
same,fold change (FC),Rattus norvegicus [14],6.7
same,fold change (FC),Rattus norvegicus [20],6.8
Cc1c(C(F)CN2CCN(C(=O)Cc3ccc(-n4cnnn4)cc3)CC2)ccc2c1COC2=O (centres undefined),IC50,[4],68 µM
same,half-life,[21],21 min
same,Vd,[22],1.4 L/kg
same,AUC/dose,[23],0.23 µM·h
same,bioavailability,[24],36%
same,IC50,[17],69 nM
same,Ratio IC50,Homo sapiens [18],1000
same,clearance,[25],58 mL/min/kg
Cc1c(C(F)CN2CCN(CC(F)c3ccc4c(c3C)COC4=O)CC2)ccc2c1COC2=O (centres undefined),Ratio IC50,Homo sapiens [26],> 770
same,IC50,[27],117 nM
same,IC50,[4],40 µM
same,fold change (FC),Rattus norvegicus [19],3
same,fold change (FC),Rattus norvegicus [10],1.7
same,IC50,[12],> 90 µM
same,IC50,[17],96 nM
same,fold change (FC),Rattus norvegicus [14],1.6
same,Ratio IC50,Homo sapiens [18],420
same,fold change (FC),Rattus norvegicus [20],3
NS(=O)(=O)c1cc2c(cc1Cl)NCNS2(=O)=O [HYDROCHLOROTHIAZIDE],fold change (FC),Rattus norvegicus [28],2
same,Activity,Rattus norvegicus [29],15 mmHg

# From ChEMBL document CHEMBL4425169 (ACS Med Chem Lett, 2016)
